{
  "source": "ChEMBL document CHEMBL1949626",
  "about": "“Ultrasound-assisted bismuth nitrate-induced green synthesis of novel pyrrole derivatives and their biological evaluation as anticancer agents” (Eur J Med Chem, 2012)",
  "key": {"HT-29": {"tested_on": "HT-29", "experiment": "Cytotoxicity against human HT-29 cells after 48 hrs by sulforhodamine B assay", "format": "functional, cell-based", "details": "HT-29, 48 h", "in_short": "(§1)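 Cells seeded at 5000/well, incubated overnight at 37 °C, then exposed 48 h to 0.1 µM-100 µM compound from DMSO stock (final DMSO ≤0.25%); 0.25% DMSO vehicle and 10 μM doxorubicin controls. Fixed, stained with sulforhodamine B, absorbance normalized to untreated cells; 4-parameter logistic fit gives IC50, mean ± SD of two independent assays.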"}, "HeLa": {"tested_on": "HeLa", "experiment": "Cytotoxicity against human HeLa cells after 48 hrs by sulforhodamine B assay", "format": "functional, cell-based", "in_short": "as §1"}, "[1]": {"experiment": "Cytotoxicity against mouse Hepa1-6 cells after 48 hrs by sulforhodamine B assay", "details": "Hepa1-6, 48 h"}, "Caco-2": {"tested_on": "Caco-2", "experiment": "Cytotoxicity against human Caco2 cells after 48 hrs by sulforhodamine B assay", "format": "functional, cell-based", "details": "Caco-2, 48 h", "in_short": "as §1"}, "HepG2 [2]": {"tested_on": "HepG2", "experiment": "Cytotoxicity against human HepG2 cells after 48 hrs by sulforhodamine B assay", "format": "functional, cell-based", "details": "HepG2, 48 h", "in_short": "as §1"}, "NIH3T3": {"tested_on": "NIH3T3", "experiment": "Cytotoxicity against […] cells after 48 hrs by sulforhodamine B assay", "format": "functional, cell-based", "details": "Mus musculus, NIH3T3, 48 h", "in_short": "as §1"}, "[3]": {"experiment": "Cytotoxicity against mouse Hepa1-6 cells at 50 uM after 48 hrs by sulforhodamine B assay"}, "HepG2 [4]": {"tested_on": "HepG2", "experiment": "Induction of apoptosis in human HepG2 cells assessed as increase in caspase3/7 activity", "format": "functional, cell-based"}, "HepG2 [5]": {"tested_on": "HepG2", "experiment": "Cytotoxicity against human HepG2 cells at 2 times IC50 after 72 hrs by sulforhodamine B assay", "format": "functional", "in_short": "(§2)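 HepG2 seeded at 5000 cells/well and treated at twice each compound's calculated IC50 for 24, 48 or 72 h. Cells fixed and viability read by SRB absorbance, normalized to untreated. Three independent experiments run in duplicate; mean ± SD.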"}, "Hepatocyte": {"tested_on": "Hepatocyte", "experiment": "Cytotoxicity against CD1 mouse hepatocytes at 10 uM after 48 hrs by MTS assay", "format": "cell-based", "in_short": "(§3)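 Fresh CD-1 mouse hepatocytes (Williams' E medium) or Hepa1-6 (DMEM, 10% FBS), plated, incubated overnight at 37 °C; media refreshed, then 0.5, 2.5, 5 and 10 μM compound for 48 h. MTS reagent added for 4 h at 37 °C, 5% CO2; A490 normalized to untreated cells. Two independent experiments in duplicate, mean ± SD.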"}, "HepG2 [6]": {"tested_on": "HepG2", "experiment": "Cytotoxicity against human HepG2 cells at 2 times IC50 after 24 hrs by sulforhodamine B assay", "format": "functional", "in_short": "as §2"}, "HepG2 [7]": {"tested_on": "HepG2", "experiment": "Inhibition of anchorage-independent growth of human HepG2 cells at 12.5 uM after 7 days by soft agar colony formation assay", "format": "functional", "details": "HepG2, 168 h, read-out: GI", "in_short": "(§4)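 HepG2 at 5000 cells/well in top soft agar, exposed to compound for 7 days with compound and fresh medium replaced once on day 4. Agar solubilized on day 7 and cells quantified by fluorescence (485–520 nm filters). Duplicate wells per dose, SD shown.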"}, "HepG2 [8]": {"tested_on": "HepG2", "experiment": "Inhibition of anchorage-independent growth of human HepG2 cells at 25 uM after 7 days by soft agar colony formation assay", "format": "functional", "details": "HepG2, 168 h, read-out: GI", "in_short": "as §4"}, "HepG2 [9]": {"tested_on": "HepG2", "experiment": "Induction of apoptosis in human HepG2 cells assessed as increase in DNA fragmentation by TUNEL assay", "format": "functional, cell-based"}, "Hepa1-6 [10]": {"tested_on": "Hepa1-6", "experiment": "Cytotoxicity against mouse Hepa1-6 cells at 2.5 to 5 uM after 48 hrs by MTS assay"}, "HepG2 [11]": {"tested_on": "HepG2", "experiment": "Cytotoxicity against human HepG2 cells at 2 times IC50 after 48 hrs by sulforhodamine B assay", "format": "functional", "in_short": "as §2"}, "Hepa1-6 [12]": {"tested_on": "Hepa1-6", "experiment": "Cytotoxicity against […] cells at 2.5 to 5 uM after 48 hrs by MTS assay", "format": "functional, cell-based", "in_short": "as §3"}, "[13]": {"experiment": "Cytotoxicity against […] cells after 48 hrs by sulforhodamine B assay", "format": "functional, cell-based", "details": "Hepa1-6, 48 h", "in_short": "as §1"}},
  "note": "Calls of active or inactive are those of the source. The calls are words filed in the database; no cut-off is given here.",
  "data": [
    {"compound": "c1ccn(C23CC4CC(CC(C4)C2)C3)c1", "values": [
      {"measurement": "IC50", "setting": "HT-29", "value": 11.9, "unit": "µM"},
      {"measurement": "IC50", "setting": "HeLa", "value": 12.9, "unit": "µM"},
      {"measurement": "IC50", "setting": "[1]", "value": 19.9, "unit": "µM"},
      {"measurement": "IC50", "setting": "Caco-2", "value": "> 50", "unit": "µM"},
      {"measurement": "IC50", "setting": "HepG2 [2]", "value": 38.6, "unit": "µM"},
      {"measurement": "IC50", "setting": "NIH3T3", "value": 24, "unit": "µM"}
    ]},
    {"compound": "c1cc2ccc3ccc(-n4cccc4)c4ccc(c1)c2c34", "values": [
      {"measurement": "IC50", "setting": "HT-29", "value": 24.3, "unit": "µM"},
      {"measurement": "IC50", "setting": "HeLa", "value": 17.7, "unit": "µM"},
      {"measurement": "IC50", "setting": "Caco-2", "value": "> 50", "unit": "µM"},
      {"measurement": "IC50", "setting": "HepG2 [2]", "value": "> 50", "unit": "µM"}
    ]},
    {"compound": "c1ccc2c(c1)ccc1c3ccccc3c(-n3cccc3)cc21", "values": [
      {"measurement": "IC50", "setting": "HT-29", "value": "> 50", "unit": "µM"},
      {"measurement": "IC50", "setting": "HeLa", "value": "> 50", "unit": "µM"},
      {"measurement": "IC50", "setting": "[1]", "value": 0.7, "unit": "µM"},
      {"measurement": "IC50", "setting": "Caco-2", "value": "> 50", "unit": "µM"},
      {"measurement": "Activity", "setting": "[3]", "value": 50, "unit": "%"},
      {"measurement": "IC50", "setting": "HepG2 [2]", "value": "> 50", "unit": "µM"},
      {"measurement": "IC50", "setting": "NIH3T3", "value": "> 50", "unit": "µM"}
    ]},
    {"compound": "c1cnc2c(c1)cc(-n1cccc1)c1cccnc12", "values": [
      {"measurement": "Activity", "setting": "HepG2 [4]", "value": "inactive"},
      {"measurement": "IC50", "setting": "HT-29", "value": 4.2, "unit": "µM"},
      {"measurement": "IC50", "setting": "HeLa", "value": 27.9, "unit": "µM"},
      {"measurement": "Activity", "setting": "HepG2 [5]", "value": ">50", "unit": "%"},
      {"measurement": "IC50", "setting": "[1]", "value": 3.4, "unit": "µM"},
      {"measurement": "Activity", "setting": "Hepatocyte", "value": "Non-toxic"},
      {"measurement": "Activity", "setting": "HepG2 [6]", "value": 20, "unit": "%"},
      {"measurement": "inhibition of growth at 12.5 µM", "setting": "HepG2 [7]", "value": "> 80", "unit": "%"},
      {"measurement": "inhibition of growth at 25 µM", "setting": "HepG2 [8]", "value": "> 60", "unit": "%"},
      {"measurement": "Activity", "setting": "HepG2 [9]", "value": "inactive"},
      {"measurement": "Activity", "setting": "Hepa1-6 [10]", "value": "Active"},
      {"measurement": "Activity", "setting": "HepG2 [11]", "value": ">50", "unit": "%"},
      {"measurement": "IC50", "setting": "HepG2 [2]", "value": 3, "unit": "µM"},
      {"measurement": "IC50", "setting": "NIH3T3", "value": 1.9, "unit": "µM"}
    ]},
    {"compound": "c1ccc2c(c1)ccc1cc(-n3cccc3)ccc12", "values": [
      {"measurement": "Activity", "setting": "Hepa1-6 [12]", "value": "Active"},
      {"measurement": "IC50", "setting": "[13]", "value": 3.9, "unit": "µM"},
      {"measurement": "Activity", "setting": "HepG2 [4]", "value": "inactive"},
      {"measurement": "IC50", "setting": "HT-29", "value": "> 50", "unit": "µM"},
      {"measurement": "IC50", "setting": "HeLa", "value": "> 50", "unit": "µM"},
      {"measurement": "Activity", "setting": "HepG2 [5]", "value": ">50", "unit": "%"},
      {"measurement": "Activity", "setting": "Hepatocyte", "value": "Non-toxic"},
      {"measurement": "Activity", "setting": "HepG2 [6]", "value": 20, "unit": "%"},
      {"measurement": "inhibition of growth at 12.5 µM", "setting": "HepG2 [7]", "value": "> 80", "unit": "%"},
      {"measurement": "inhibition of growth at 25 µM", "setting": "HepG2 [8]", "value": "> 60", "unit": "%"},
      {"measurement": "Activity", "setting": "HepG2 [9]", "value": "inactive"},
      {"measurement": "IC50", "setting": "Caco-2", "value": "> 50", "unit": "µM"},
      {"measurement": "Activity", "setting": "HepG2 [11]", "value": ">50", "unit": "%"},
      {"measurement": "IC50", "setting": "HepG2 [2]", "value": 13.4, "unit": "µM"},
      {"measurement": "IC50", "setting": "NIH3T3", "value": 2.1, "unit": "µM"}
    ]}
  ]
}
